Laboratory results published in ChEMBL document CHEMBL3102750 (J Med Chem, 2013).

Experiments:
[1] = target: T1, Muscarinic acetylcholine receptor M5 (Homo sapiens) (UniProt P08912); assay: Negative allosteric modulation of human muscarinic acetylcholine receptor M5 expressed in CHO cells assessed as reduction of acetylcholine-induced calcium mobilization at 10 uM incubated for 150 secs prior to acetylcholine induction by Fluo-4 AM staining-based fluorescence assay relative to control; type: functional, cell-based; set-up: scale not given: the % may be the effect or the level left
T1 sequence (whole entry): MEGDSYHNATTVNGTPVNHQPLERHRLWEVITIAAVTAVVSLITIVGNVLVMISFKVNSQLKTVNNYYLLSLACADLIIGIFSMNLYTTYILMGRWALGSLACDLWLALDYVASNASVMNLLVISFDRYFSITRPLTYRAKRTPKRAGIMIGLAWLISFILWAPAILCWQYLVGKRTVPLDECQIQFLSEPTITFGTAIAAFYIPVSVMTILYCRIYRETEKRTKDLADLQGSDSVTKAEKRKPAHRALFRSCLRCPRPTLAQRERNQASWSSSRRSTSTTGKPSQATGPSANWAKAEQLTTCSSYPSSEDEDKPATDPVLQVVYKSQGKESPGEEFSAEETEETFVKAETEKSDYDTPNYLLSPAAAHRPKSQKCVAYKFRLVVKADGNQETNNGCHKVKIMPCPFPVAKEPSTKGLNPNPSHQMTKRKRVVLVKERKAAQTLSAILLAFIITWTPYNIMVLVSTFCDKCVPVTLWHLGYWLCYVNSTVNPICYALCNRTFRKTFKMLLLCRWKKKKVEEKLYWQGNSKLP

[2] = system: Plasma; assay: Fraction unbound in Sprague-Dawley rat plasma at 5 uM after 4 hrs by equilibrium dialysis method; type: ADME, cell-free
Method in brief: (§1)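 Fraction unbound determined in plasma from rat, cynomolgus monkey and human.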

[3] = system: Plasma; assay: Fraction unbound in cynomolgus monkey plasma at 5 uM after 4 hrs by equilibrium dialysis method; type: ADME, cell-free, Macaca fascicularis; method in brief: as §1
[4] = system: Plasma; assay: Fraction unbound in human plasma at 5 uM after 4 hrs by equilibrium dialysis method; type: ADME, cell-free; method in brief: as §1
[5] = Elimination half life in Sprague-Dawley rat at 1 mg/kg, iv; type: ADME, organism-based; set-up: dose 1 mg/kg, route intravenous; conditions: in vivo, read-out: beta t1/2 (converted)
[6] = system: Cynomolgus monkey; assay: Elimination half life in cynomolgus monkey at 1 mg/kg, iv; type: ADME, organism-based, Macaca fascicularis; set-up: dose 1 mg/kg, route intravenous; conditions: in vivo
[7] = system: Rattus norvegicus; assay: Volume of distribution at steady state in Sprague-Dawley rat at 1 mg/kg, iv; type: ADME, organism-based; set-up: dose 1 mg/kg, route intravenous; conditions: in vivo
[8] = Oral bioavailability in Sprague-Dawley rat; type: ADME, organism-based; conditions: in vivo
[9] = Cmax in po dosed Sprague-Dawley rat; type: ADME, organism-based; set-up: route oral; conditions: in vivo
[10] = Tmax in po dosed Sprague-Dawley rat; type: ADME, organism-based; conditions: in vivo
[11] = Ratio of unbound brain to plasma partition coefficient in Sprague-Dawley rat at 10 mg/kg, po measured at 1 hr; type: ADME, organism-based; set-up: dose 10 mg/kg, route oral
Method in brief: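 Oral CNS distribution study in male Sprague-Dawley rats (n=2), 10 mg/kg; brain and plasma sampled one hour post-dose. Total (Kp) and unbound (Kp,uu) brain-plasma partition coefficients calculated, with unbound fractions from plasma and brain homogenate binding.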

[12] = target: Cannabinoid receptor 1 (Homo sapiens) (UniProt P21554); assay: Binding affinity to human CB1 receptor at 10 uM by radioligand binding assay relative to control
Chain of Cannabinoid receptor 1 (Homo sapiens) (P21554 whole entry): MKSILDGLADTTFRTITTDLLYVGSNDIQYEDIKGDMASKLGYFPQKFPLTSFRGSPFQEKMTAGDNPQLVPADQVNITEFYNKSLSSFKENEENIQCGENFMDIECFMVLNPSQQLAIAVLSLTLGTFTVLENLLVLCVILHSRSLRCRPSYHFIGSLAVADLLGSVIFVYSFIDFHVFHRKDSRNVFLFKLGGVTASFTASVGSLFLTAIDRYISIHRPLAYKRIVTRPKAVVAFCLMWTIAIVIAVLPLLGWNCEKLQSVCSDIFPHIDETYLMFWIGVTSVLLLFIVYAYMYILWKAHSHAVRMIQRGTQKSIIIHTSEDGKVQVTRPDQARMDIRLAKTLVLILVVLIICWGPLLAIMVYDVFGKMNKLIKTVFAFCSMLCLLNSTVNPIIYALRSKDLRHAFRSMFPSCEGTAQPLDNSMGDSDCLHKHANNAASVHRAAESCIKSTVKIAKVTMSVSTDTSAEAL

Structure (SMILES): O=C(c1ccc(F)c(F)c1)N1CCN2C(=O)c3ccccc3C12c1ccccc1 (configuration not stated)
- Activity [1]: 0%

Structure (SMILES): O=C(c1ccc(F)c(F)c1)N1CCN2C(=O)c3ccccc3[C@@]12c1ccc(Cl)cc1
- Fu [2]: 0.029
- Fu [3]: 0.001
- Fu [4]: 0.013
- half-life [5]: 3.33 days
- beta t1/2 [6]: 10 h
- Vdss [7]: 16 L/kg
- bioavailability [8]: 80%
- Cmax [9]: 1400 nM
- Tmax [10]: 7 h
- K(p,uu,brain) [11]: 0.2
- inhibition [12]: 66%
